The values that follow come from ChEMBL document CHEMBL2321743, “Novel hybrid-type antimicrobial agents targeting the switch region of bacterial RNA polymerase” (ACS Med Chem Lett, 2013).

Assay [1] has as its system Bacillus spizizenii. The experiment in a line: Antibacterial activity against Bacillus subtilis ATCC 6633 at 30 ug/disk after 12 hrs by paper disk diffusion assay. The note with it: for zone of inhibition at 30 µg/disc: ATCC 6633, 12 h, read-out: DIZ. In kind it is functional. The gist of the method:
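Test compounds dissolved in MeOH and applied to paper disks at 30 μg/disk against Bacillus subtilis. Read-out is the diameter of the zone of complete growth inhibition.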
Background: Agar diffusion results depend on both activity and mobility in agar.

Another assay relates to Escherichia coli. Briefly: Antibacterial activity against Escherichia coli ATCC 25922 after 24 hrs by broth microdilution method. Format: functional. The following applies: ATCC 25922, 24 h.
The next assay has as its system Staphylococcus aureus. The experiment in a line: Antibacterial activity against Staphylococcus aureus ATCC 29213 after 24 hrs by broth microdilution method. Format: functional. The following applies: ATCC 29213, 24 h. For orientation: In broth dilution the organism is exposed to a series of concentrations in liquid medium.
For a further assay, the system named is Pseudomonas aeruginosa. Briefly: Antibacterial activity against Pseudomonas aeruginosa ATCC 27853 after 24 hrs by broth microdilution method. In kind it is functional. The note with it: ATCC 27853, 24 h.
In another assay the test system is Serratia marcescens. Briefly: Antibacterial activity against Serratia marcescens ATCC 13880 after 24 hrs by broth microdilution method. In kind it is functional. The note with it: ATCC 13880, 24 h.
The test system of a further assay is Micrococcus luteus. The experiment in a line: Antibacterial activity against Micrococcus luteus ATCC 9341 after 24 hrs by broth microdilution method. Format: functional. The note with it: ATCC 9341, 24 h.
For the next assay, the system named is Candida albicans. The experiment in a line: Antifungal activity against Candida albicans ATCC 10231 after 48 hrs by broth microdilution method. Format: functional. The following applies: ATCC 10231, 48 h.
The nature of assay [2]: Inhibition of Escherichia coli RNA polymerase after 1 hr by fluorescence assay. In a few lines: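 Assay uses E. coli RNA polymerase. IC50 is taken from three independent dose–response curves, each point measured in duplicate, and reported as mean ± SEM.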
The next assay deals with Enterococcus faecalis. Briefly: Antibacterial activity against Enterococcus faecalis ATCC 29212 after 24 hrs by broth microdilution method. Format: functional. The note with it: ATCC 29212, 24 h.
In assay [3] the test system is Bacillus spizizenii. The experiment in a line: Antibacterial activity against Bacillus subtilis ATCC 6633 after 24 hrs by broth microdilution method. Format: functional. The following applies: ATCC 6633, 24 h.

A word on the MIC: it is the lowest concentration found to suppress growth. Low values mean a more susceptible organism, high ones a less susceptible organism. Usually IC50 stands for the point on the concentration scale where inhibition reaches its midpoint.

Values after ≈ are worked out from the molar mass of the structure shown. Active and inactive are the calls of the source. The calls are words filed in the database; no cut-off is given here.

With `Cc1cc(O)c(C(=O)CCCCCCC(=O)Nc2c3sscc-3[nH]c2=O)c(=O)o1`, the zone of inhibition at 30 µg/disc in the assay on Bacillus spizizenii [1] was 11 mm.

In the case of `Cc1cc(O)c(C(=O)CCCCCCCC(=O)N2CCCCC2)c(=O)o1`, the “diameter of the inhibition zone (DIZ)” value in the assay with Bacillus spizizenii [1] was “inactive”.

As to `C=CCCCc1cc(O)c(C(=O)CCCCCCC(=O)O)c(=O)o1`, in the assay with Bacillus spizizenii [1], the “diameter of the inhibition zone (DIZ)” value was “inactive”.

Consider `Cc1cc(O)c(C(=O)CCCCC(=O)Nc2c3sscc-3[nH]c2=O)c(=O)o1`, for which the MIC in the assay on Escherichia coli was 128 µg/mL (≈ 313 µM); against Staphylococcus aureus it was 64 µg/mL (≈ 157 µM); with Pseudomonas aeruginosa, 64 µg/mL (≈ 157 µM); with Serratia marcescens, 128 µg/mL (≈ 313 µM); against Micrococcus luteus, 8 µg/mL (≈ 19.6 µM); in the assay with Candida albicans, 128 µg/mL (≈ 313 µM). Moreover, the MIC against Enterococcus faecalis is 16 µg/mL (≈ 39.2 µM); in the assay on Bacillus spizizenii [3] it was 64 µg/mL (≈ 157 µM). In addition, the zone of inhibition at 30 µg/disc in the assay on Bacillus spizizenii [1] is 14 mm. For the same compound, the half-inhibitory concentration (IC50) in assay [2] was more than 2000 µM.

Consider `CCCCCCCCC(=O)c1c(O)cc(C)oc1=O`, for which the MIC against Escherichia coli amounted to 128 µg/mL (≈ 481 µM); with Staphylococcus aureus it was 8 µg/mL (≈ 30 µM); with Pseudomonas aeruginosa it was 128 µg/mL (≈ 481 µM); in the assay with Serratia marcescens, 128 µg/mL (≈ 481 µM); in the assay on Micrococcus luteus it was 2 µg/mL (≈ 7.51 µM); with Candida albicans, 64 µg/mL (≈ 240 µM). Besides, the figures for the MIC against Enterococcus faecalis and against Bacillus spizizenii [3] were 4 µg/mL (≈ 15 µM) and 8 µg/mL (≈ 30 µM), respectively. Also, the zone of inhibition at 30 µg/disc in the assay on Bacillus spizizenii [1] was found to be 12 mm. In addition, in assay [2], the IC50 is more than 2000 µM.

Turning to `Cc1cc(O)c(C(=O)NCCCCCCC(=O)Nc2c3sscc-3[nH]c2=O)c(=O)o1`, in the assay on Bacillus spizizenii [1], the “diameter of the inhibition zone (DIZ)” value was “Active”.

Regarding `CCCCCCCCC(=O)c1c(O)cc(CCCCCC(=O)Nc2c3sscc-3[nH]c2=O)oc1=O`, the zone of inhibition at 30 µg/disc in the assay with Bacillus spizizenii [1] worked out at 9 mm.

As to `Cc1cc(O)c(C(=O)NCCCCCCC(=O)O)c(=O)o1`, the “diameter of the inhibition zone (DIZ)” value in the assay on Bacillus spizizenii [1] is “inactive”.

`CO[C@H]1/C=C/O[C@@]2(C)Oc3c(C)c(O)c4c(O)c(c(/C=N/N5CCN(C)CC5)c(O)c4c3C2=O)NC(=O)/C(C)=C\C=C\[C@H](C)[C@H](O)[C@@H](C)[C@@H](O)[C@@H](C)[C@H](OC(C)=O)[C@@H]1C` [RIFAMPIN]: the MIC in the assay on Escherichia coli was 8 µg/mL (≈ 9.72 µM); with Staphylococcus aureus, 0.5 µg/mL (≈ 0.608 µM); against Pseudomonas aeruginosa, 32 µg/mL (≈ 38.9 µM); against Serratia marcescens, 32 µg/mL (≈ 38.9 µM); against Micrococcus luteus, not above 0.125 µg/mL; against Candida albicans, not below 256 µg/mL. Further, the MIC against Enterococcus faecalis is 1 µg/mL (≈ 1.22 µM); in the assay with Bacillus spizizenii [3], not above 0.125 µg/mL. In the assay with Bacillus spizizenii [1], the zone of inhibition at 30 µg/disc was 25 mm. For the same compound, in assay [2], half-maximal inhibition (IC50) required 0.08 µM.

In the case of `CCC(=O)c1c(O)cc(CCCC(=O)Nc2c3sscc-3[nH]c2=O)oc1=O`, the “diameter of the inhibition zone (DIZ)” value in the assay with Bacillus spizizenii [1] was “inactive”.

As for `C=CCCCc1cc(O)c(C(=O)CCCCCCC(=O)Nc2c3sscc-3[nH]c2=O)c(=O)o1`, in the assay with Bacillus spizizenii [1], the zone of inhibition at 30 µg/disc was found to be 10 mm.

Consider `CCCCCCCCC(=O)c1c(O)cc(CCCCCC(=O)O)oc1=O`, for which, in the assay on Bacillus spizizenii [1], the “diameter of the inhibition zone (DIZ)” value was “Active”.

Turning to `C=CCCCC(=O)c1c(O)cc(C)oc1=O`, the zone of inhibition at 30 µg/disc with Bacillus spizizenii [1] amounted to 9 mm.

On to `Cc1cc(O)c(C(=O)CCCCCCC(=O)NC2=C3SS(=O)(=O)C=C3NC2=O)c(=O)o1`, for which the “diameter of the inhibition zone (DIZ)” value in the assay on Bacillus spizizenii [1] was “inactive”.

As for `Cc1cc(O)c(C(=O)CCCCCCC(=O)O)c(=O)o1`, in the assay with Bacillus spizizenii [1], the “diameter of the inhibition zone (DIZ)” value is “inactive”.

For `O=C(CCCCCCCO)Nc1c2sscc-2[nH]c1=O`, the zone of inhibition at 30 µg/disc with Bacillus spizizenii [1] is 9 mm.

Compound `CCCC/C(C)=C/C=C(\C)C(=O)c1c(O)cc([C@H](C)CC/C=C/NC(=O)OC)oc1=O` [MYXOPYRONIN B] gave an IC50 in [2] of 24 µM.

With `Cc1cc(O)c(C(=O)CCCCCCCC(=O)Nc2c3sscc-3[nH]c2=O)c(=O)o1`, the MIC was not below 256 µg/mL with Escherichia coli; 4 µg/mL (≈ 8.88 µM) in the assay on Staphylococcus aureus; 128 µg/mL (≈ 284 µM) with Pseudomonas aeruginosa; not below 256 µg/mL with Serratia marcescens; 1 µg/mL (≈ 2.22 µM) against Micrococcus luteus; not below 256 µg/mL with Candida albicans. Moreover, the MIC with Enterococcus faecalis amounted to 4 µg/mL (≈ 8.88 µM); with Bacillus spizizenii [3], 16 µg/mL (≈ 35.5 µM). Moreover, the zone of inhibition at 30 µg/disc in the assay with Bacillus spizizenii [1] was 15 mm. For the same compound, it took 14 µM to reach half-maximal inhibition in [2] (IC50).

In the case of `CCC(=O)c1c(O)cc(C)oc1=O`, the “diameter of the inhibition zone (DIZ)” value with Bacillus spizizenii [1] was “inactive”.

For `CCCC/C(C)=C/C=C(\C)C(=O)c1c(O)cc(C(C)CC/C=C/NC(=O)OC)oc1=O` (racemic), in the assay with Bacillus spizizenii [1], the “diameter of the inhibition zone (DIZ)” value was “Active”.
